Assay type in all cases: functional
Experiment [1] in a line: Antioxidant activity assessed as trolox equivalents of ABTS radical scavenging activity at 10 mins by TEAC assay. A digest of the protocol:
(§1)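 ABTS•+ scavenging run per an earlier published method. Standard curve built from six 1:2 serial dilutions of a 500 μg/mL stock solution. Activity expressed as Trolox equivalent antioxidant capacity (TEAC), read at 5 min intervals from 0 to 40 min after starting incubation with the radical. Seven technical replicates.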

Experiment [2] is described as follows: Antioxidant activity assessed as trolox equivalents of ABTS radical scavenging activity at 5 mins by TEAC assay. The gist of the method:
as §1

Experiment [3] is described as follows: Antioxidant activity assessed as trolox equivalents of ABTS radical scavenging activity at 0 min by TEAC assay. The gist of the method:
as §1

Experiment [4] has as its system Radical scavenging activity. The experiment is described as follows: Antioxidant activity assessed as DPPH radical scavenging activity. For orientation: DPPH is a stable violet radical that fades when it is reduced.
Experiment [5] can be described thus: Antioxidant activity assessed as trolox equivalents of ABTS radical scavenging activity at 40 mins by TEAC assay. The gist of the method: as §1
The nature of experiment [6]: Antioxidant activity assessed as trolox equivalents of ABTS radical scavenging activity at 30 mins by TEAC assay. The gist of the method:
as §1

A short description of experiment [7]: Antioxidant activity assessed as trolox equivalents of ABTS radical scavenging activity at 15 mins by TEAC assay. A digest of the protocol: as §1
Experiment [8] can be described thus: Antioxidant activity assessed as trolox equivalents of ABTS radical scavenging activity at 35 mins by TEAC assay. The gist of the method: as §1
Experiment [9] in a line: Antioxidant activity assessed as trolox equivalents of ABTS radical scavenging activity at 20 mins by TEAC assay. A digest of the protocol: as §1
Experiment [10] in a line: Antioxidant activity assessed as trolox equivalents of ABTS radical scavenging activity at 25 mins by TEAC assay. The gist of the method: as §1

Three compounds from ChEMBL document CHEMBL2203259, “Antioxidant glucosylated caffeoylquinic acid derivatives in the invasive tropical soda apple, Solanum viarum” (J Nat Prod, 2012) can be followed below.

Active and inactive are the calls of the source. The rule behind the calls is not given here.

For `O=C(/C=C/c1ccc(O[C@@H]2O[C@H](COC(=O)[C@]3(O)C[C@@H](O)[C@@H](O)[C@H](OC(=O)/C=C/c4ccc(O)c(O)c4)C3)[C@@H](O)[C@H](O)[C@H]2O)c(O)c1)O[C@@H]1C[C@](O)(C(=O)O)C[C@@H](O)[C@H]1O`, the Activity in experiment [1] was found to be 3.01; in experiment [2] it was 2.71; in experiment [3] it was 1.51; in experiment [5], 3.89; in experiment [6] it was 3.71; in experiment [7] it was 3.18. Besides, the Activity in [8] was 3.81; in experiment [9] it was 3.64; in experiment [10], 3.73. In addition, the result in experiment [4] was Active.

Regarding `O=C(/C=C/c1ccc(O)c(O)c1)O[C@@H]1C[C@](O)(C(=O)O)C[C@@H](O)[C@H]1O`, the Activity in [1] was 1.85; in [2] it was 1.61; in [3] it was -0.31; in [5] it was 2.56; in experiment [6], 2.42; in experiment [7], 2.1. The Activity amounted to 2.5 in experiment [8], 2.26 in experiment [9] and 2.49 in experiment [10]. In addition, in experiment [4], the result was Active.

As for `O=C(O)CC(=O)O[C@@H]1C[C@@](O)(C(=O)O)C[C@@H](OC(=O)/C=C/c2ccc(O[C@@H]3O[C@H](COC(=O)[C@]4(O)C[C@@H](O)[C@@H](O)[C@H](OC(=O)/C=C/c5ccc(O)c(O)c5)C4)[C@@H](O)[C@H](O)[C@H]3O)c(O)c2)[C@@H]1O`, the Activity in experiment [1] was 1.85; in experiment [2], 1.61; in [3], -0.31; in [5], 2.56; in [6], 2.42; in [7], 2.1. The results for the Activity in [8], in experiment [9] and in [10] were 2.5, 2.26 and 2.49, respectively. Moreover, in [4], the result was Active.
